One assay deals with L1210. Description: Effective concentration required to inhibit by 50% the growth of L1210 cells. The conditions noted are these: Mus musculus. The format is functional, cell-based. A digest of the protocol: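 Mouse L1210 leukemia cells were grown in RPMI 1640 with 5% fetal calf serum, penicillin and streptomycin at 37 °C in humidified air–5% CO2, and seeded at 5 × 10⁴ cells/mL. Compounds dissolved in 50% ethanol were added at four concentrations. EC50 is the concentration giving 50% growth inhibition after 48 h, measured by cell protein content.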

A further assay has as its system HeLa. Description: Effective concentration required to inhibit by 50% the growth of HeLa S3 cells. The format is functional, cell-based. The conditions noted are these: Homo sapiens. A digest of the protocol: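 HeLa S3 cultures were given compounds dissolved in water, at final concentrations of 0.005–5 μg/mL in the incubation medium. EC50 is the concentration that inhibited the increment of cellular protein by 50%, read from dose-response curves.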

In assay [1] the test system is P338. As to the kind of experiment: Ratio of medium survival time expressed as percent of untreated controls (dose 25 mg/kg); Toxic. The class given is functional, organism-based. More on the design: dose 25 mg/kg. The conditions noted are these: Mus musculus, at 25 mg/kg.
Assay [2] concerns P338. As to the kind of experiment: Ratio of medium survival time expressed as percent of untreated controls (dose 1.6 mg/kg). The class given is functional, Mus musculus. The method in brief:
(§1)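 BDF1 mice inoculated ip on day 0 with 10^6 P388 lymphocytic leukemia cells. Drug given ip on days 1–5 following NCI protocols, at the dose stated. Eight mice per treatment group. Mean survival time was computed per group, and % T/C = (MST treated/MST control) × 100.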

Assay [3] concerns P338. Description: Ratio of medium survival time expressed as percent of untreated controls (dose 6.25 mg/kg). The class given is functional, Mus musculus. The method in brief: as §1
Assay [4] has as its system P338. As to the kind of experiment: Survivor recorded on day 4 after day of first injection as a measure of drug toxicity (dose 3.12 mg/kg); 8/8. The format is functional, Mus musculus.
For assay [5], the system named is P338. Description: Ratio of medium survival time expressed as percent of untreated controls (dose 12.5 mg/kg). The format is functional, Mus musculus. The method in brief:
as §1

In assay [6] the test system is P338. As to the kind of experiment: Ratio of medium survival time expressed as percent of untreated controls (dose 3.12 mg/kg). The format is functional, Mus musculus. The method in brief:
as §1

The test system of assay [7] is P338. Description: Survivor recorded on day 4 after day of first injection as a measure of drug toxicity (dose 50 mg/kg); 0/8. The format is functional, Mus musculus.
The test system of assay [8] is P338. Description: Survivor recorded on day 4 after day of first injection as a measure of drug toxicity (dose 6.25 mg/kg); 8/8. The class given is functional, Mus musculus.
Assay [9] has as its system P338. Description: Survivor recorded on day 4 after day of first injection as a measure of drug toxicity (dose 12.5 mg/kg); 8/8. The class given is functional, Mus musculus.
The subject of assay [10] is P338. Description: Survivor recorded on day 4 after day of first injection as a measure of drug toxicity (dose 1.6 mg/kg); 8/8. The format is functional, Mus musculus.
In assay [11] the test system is P338. As to the kind of experiment: Survivor recorded on day 4 after day of first injection as a measure of drug toxicity (dose 25 mg/kg); 6/8. The class given is functional, Mus musculus.
The test system of assay [12] is P338. Description: Survivor recorded on day 4 after day of first injection as a measure of drug toxicity(dose 12.5 mg/kg); 6/6. The format is functional, Mus musculus.
Assay [13] relates to P338. As to the kind of experiment: Survivor recorded on day 4 after day of first injection as a measure of drug toxicity(dose 25 mg/kg); 6/6. The format is functional, Mus musculus.
Assay [14] concerns P338. As to the kind of experiment: Ratio of medium survival time expressed as percent of untreated controls(dose 3.12 mg/kg). The class given is functional, Mus musculus. The method in brief: as §1
For assay [15], the system named is P338. As to the kind of experiment: Survivor recorded on day 4 after day of first injection as a measure of drug toxicity(dose 6.25 mg/kg); 6/6. The format is functional, Mus musculus.
The test system of assay [16] is P338. Description: Ratio of medium survival time expressed as percent of untreated controls(dose 12.5 mg/kg). The class given is functional, Mus musculus. A digest of the protocol:
as §1

In assay [17] the test system is P338. Description: Ratio of medium survival time expressed as percent of untreated controls(dose 25 mg/kg). The class given is functional, Mus musculus. The method in brief: as §1
Assay [18] has as its system P338. As to the kind of experiment: Ratio of medium survival time expressed as percent of untreated controls(dose 6.25 mg/kg). The class given is functional, Mus musculus. A digest of the protocol: as §1
Assay [19] has as its system P338. Description: Survivor recorded on day 4 after day of first injection as a measure of drug toxicity(dose 3.12 mg/kg); 6/6. The format is functional, Mus musculus.
Assay [20] relates to P338. As to the kind of experiment: Survivor recorded on day 4 after day of first injection as a measure of drug toxicity(dose 25 mg/kg); 8/8. The format is functional, Mus musculus.
Assay [21] has as its system P338. Description: Survivor recorded on day 4 after day of first injection as a measure of drug toxicity(dose 3.12 mg/kg); 8/8. The format is functional, Mus musculus.
For assay [22], the system named is P338. As to the kind of experiment: Ratio of medium survival time expressed as percent of untreated controls(dose 1.5 mg/kg). The class given is functional, Mus musculus. A digest of the protocol: as §1
The test system of assay [23] is P338. Description: Ratio of medium survival time expressed as percent of untreated controls(dose 50 mg/kg). The format is functional, Mus musculus. A digest of the protocol: as §1
The test system of assay [24] is P338. Description: Survivor recorded on day 4 after day of first injection as a measure of drug toxicity(dose 12.5 mg/kg); 8/8. The class given is functional, Mus musculus.
Assay [25] has as its system P338. Description: Survivor recorded on day 4 after day of first injection as a measure of drug toxicity(dose 6.25 mg/kg); 8/8. The class given is functional, Mus musculus.
Assay [26] concerns P338. Description: Survivor recorded on day 4 after day of first injection as a measure of drug toxicity(dose 50 mg/kg); 8/8. The format is functional, Mus musculus.
Assay [27] has as its system P338. Description: Survivor recorded on day 4 after day of first injection as a measure of drug toxicity(dose 1.5 mg/kg); 8/8. The format is functional, Mus musculus.
Assay [28] relates to P338. Description: Survivor recorded on day 4 after day of first injection as a measure of drug toxicity (dose 40 mg/kg); 8/8. The format is functional, Mus musculus.
Assay [29] has as its system P338. Description: Ratio of medium survival time expressed as percent of untreated controls (dose 2.5 mg/kg). The format is functional, Mus musculus. The method in brief:
as §1

Assay [30] has as its system P338. As to the kind of experiment: Ratio of medium survival time expressed as percent of untreated controls (dose 10 mg/kg). The format is functional, Mus musculus. A digest of the protocol: as §1
For assay [31], the system named is P338. As to the kind of experiment: Ratio of medium survival time expressed as percent of untreated controls (dose 20 mg/kg). The class given is functional, Mus musculus. A digest of the protocol:
as §1

Assay [32] has as its system P338. As to the kind of experiment: Ratio of medium survival time expressed as percent of untreated controls (dose 5 mg/kg). The format is functional, Mus musculus. The method in brief:
as §1

The subject of assay [33] is P338. As to the kind of experiment: Survivor recorded on day 4 after day of first injection as a measure of drug toxicity (dose 2.5 mg/kg); 8/8. The format is functional, Mus musculus.
Assay [34] deals with P338. As to the kind of experiment: Ratio of medium survival time expressed as percent of untreated controls(dose 40 mg/kg); Toxic. The format is functional, organism-based. More on the design: dose 40 mg/kg. The following applies: Mus musculus, at 40 mg/kg. A digest of the protocol:
as §1

Assay [35] deals with P338. Description: Ratio of medium survival time expressed as percent of untreated controls(dose 1.25 mg/kg). The class given is functional, Mus musculus. A digest of the protocol: as §1
Assay [36] has as its system P338. Description: Survivor recorded on day 4 after day of first injection as a measure of drug toxicity (dose 10 mg/kg); 8/8. The format is functional, Mus musculus.
The test system of assay [37] is P338. Description: Survivor recorded on day 4 after day of first injection as a measure of drug toxicity (dose 20 mg/kg); 8/8. The class given is functional, Mus musculus.
The subject of assay [38] is P338. Description: Survivor recorded on day 4 after day of first injection as a measure of drug toxicity (dose 5 mg/kg); 8/8. The class given is functional, Mus musculus.
Assay [39] concerns P338. Description: Survivor recorded on day 4 after day of first injection as a measure of drug toxicity(dose 1.25 mg/kg); 8/8. The format is functional, Mus musculus.

In brackets after ≈: the same amount, converted by molar mass. Where only a bound is given, the exact number is not on record here.

What is called EC50 is the concentration at which the effect is half-maximal. With `CN(C)CC(=O)Nc1ccc(NC(=O)CN(C)C)c2c1C(=O)c1ccccc1C2=O`, the values for the EC50 in the assay on L1210 and with HeLa were 2.26 µg/mL (≈ 5.53 µM) and 0.39 µg/mL (≈ 0.955 µM), respectively.
Taken in the same sequence, the figures for `O=C1c2c(O)ccc(O)c2C(=O)c2c(NCCNCCO)ccc(NCCNCCO)c21` [MITOXANTRONE] were above 5 µg/mL and 0.55 µg/mL (≈ 1.24 µM).
What is called T/C is the ratio of treated to control. Regarding `CN(C)CCC(=O)Nc1ccc(NC(=O)CCN(C)C)c2c1C(=O)c1ccccc1C2=O`, the T/C result is “Toxic” in the assay on P338 [1]; 91% with P338 [2]; 100% in the assay with P338 [3]; 100% with P338 [5]; 91% with P338 [6]. The Survival with P338 [4] amounted to 8; in the assay on P338 [7], 0; in the assay on P338 [8], 8; in the assay with P338 [9], 8; in the assay on P338 [10], 8; with P338 [11], 6. Further, the results for the EC50 in the assay with L1210 and in the assay on HeLa were 0.36 µg/mL (≈ 0.825 µM) and 0.05 µg/mL (≈ 0.115 µM), respectively.
`O=C1c2ccccc2C(=O)c2c(NCCNCCO)ccc(NCCNCCO)c21` [AMETANTRONE]: the Survival in the assay with P338 [12], with P338 [13], in the assay on P338 [15] and in the assay on P338 [19] was 6 in each case. Besides, the T/C in the assay on P338 [14] is 190%; with P338 [16], 300%; with P338 [17] it was 200%; with P338 [18] it was 210%. For the same compound, the EC50 in the assay on L1210 came to 1.77 µg/mL (≈ 4.29 µM); in the assay on HeLa, 0.17 µg/mL (≈ 0.412 µM).
On to `CNCC(=O)Nc1ccc(NC(=O)CNC)c2c1C(=O)c1ccccc1C2=O`, for which the Survival in the assay on P338 [20], in the assay on P338 [21], in the assay with P338 [24], in the assay on P338 [25], with P338 [26] and in the assay with P338 [27] was 8 each time. The T/C is on record as 100% in the assay with P338 [14]; 100% in the assay on P338 [22]; 111% in the assay on P338 [23]; 100% in the assay with P338 [16]; 100% in the assay on P338 [17]; 111% with P338 [18]. Also, the EC50 is 0.79 µg/mL (≈ 2.08 µM) with L1210 and 0.14 µg/mL (≈ 0.368 µM) in the assay with HeLa.
Consider `O=C(CNCCO)Nc1ccc(NC(=O)CNCCO)c2c1C(=O)c1ccccc1C2=O`, for which the EC50 in the assay on L1210 is above 5 µg/mL; in the assay with HeLa, 1.41 µg/mL (≈ 3.2 µM).
Consider `CNCCC(=O)Nc1ccc(NC(=O)CCNC)c2c1C(=O)c1ccccc1C2=O`, for which the Survival with P338 [28], in the assay on P338 [33], in the assay with P338 [36], in the assay with P338 [37], in the assay on P338 [38] and in the assay on P338 [39] was 8 each time. The T/C with P338 [29] was 120%; with P338 [30], 130%; with P338 [31], 120%; in the assay with P338 [32] it was 130%; with P338 [34], “Toxic”; in the assay with P338 [35], 110%. Further, the values for the EC50 in the assay with L1210 and in the assay on HeLa were 1.28 µg/mL (≈ 3.13 µM) and 0.08 µg/mL (≈ 0.196 µM), respectively.

The values are drawn from ChEMBL document CHEMBL1123978, “Synthesis and antineoplastic evaluation of 1,4-bis(aminoalkanamido)-9,10-anthracenediones” (J Med Chem, 1988).
